System: MS2 coat protein
Test: apparent Kd, MS2 coat protein; higher = weaker binding; RNA-MaP array; FMN 200 µM where present
Procedure, shortened: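 SNAP-549-labelled MS2 coat protein, doubled from 0.7 or 1.5 nM to 3 µM, was titrated over designs transcribed by stalled E. coli RNA polymerase on Illumina sequencing-chip clusters. Titrations were run without and then with constant ligand in 100 mM Tris-HCl pH 7.5, 80 mM KCl, 4 mM MgCl2, BSA, DTT, yeast tRNA and Tween-20. The apparent Kd is the median of filtered per-cluster fits to green signal normalised to red-channel RNA signal and control-cluster median Fmax.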

[1] = designed as: ON switch for flavin mononucleotide, no ligand
[2] = ligand present: flavin mononucleotide, designed as: ON switch for flavin mononucleotide
[3] = designed as: OFF switch for flavin mononucleotide, no ligand
[4] = ligand present: flavin mononucleotide, designed as: OFF switch for flavin mononucleotide

| Sequence | apparent Kd [1] [nM] | apparent Kd [2] [nM] | apparent Kd [3] [nM] | apparent Kd [4] [nM] |
| --- | --- | --- | --- | --- |
| ACUUCACAUGAGGAUCACCCAUGUCAGGCCGGACUAGGAUAUUAUCAUGCAGCGUAACCGUAAGAAGGAGUUGGAU | 88.3 | 187 | – | – |
| AAUUGAGAGCAGGAUAUAUUCCUGAUGUAUGAAGUAGAAGGGCUCACAUGAGGAUCACCCAUGUGAUCCUGAAU | – | – | 16.1 | 18 |
| CUUCGUAUAGAGGAUAUAGGAUACGAAAGUGUCCUAGAAGGCUGUACAUGAGGAUCACCCAUGUACUUCAGAUC | – | – | 13.2 | 16.4 |
| UGUCCAUAGCAGAAGGACAUGUAUAAUCAUGAAAACAUGAGGAUCACCCAUGUAGGAUAUGCUAUGGACUAAGAGCGAAAGCUC | – | – | 19.9 | 297 |
| AAAACGGCGCAUCCCGCGCCAACUACAGAAGGCCAACAUGAGGAUCACCCAUGUACAAACUAGAUGGAGGAUAUGUAGGUUCUA | 5.18 | 4.2 | – | – |
| GGGAUGUGAGGAUAUACAUGAACUAUCCACUGUGCUGGGCCACAUGAGGAUCACCCAUGUAGAAGGUACGCCCA | – | – | 66.2 | 168 |
| ACCGGUGUAGGAUAUAUCUGGGAUGAAGAUGAUCCUGCUAAACAUGAGGAUCACCCAUGUAGAAGGAUGCCUGG | – | – | 83.6 | 178 |
| UCGGCGCGAGGAUAUGCGGUUUGUGCUUUGGGCCCUGGCGUACAUGAGGAUCACCCAUGUAGAAGGCGCGCCGC | – | – | 19.5 | 19.6 |
| GCCCUCUCUGAGGAUAUUAUCUGGUUCGAUUGAUAAGAAGGCAGUACAUGAGGAUCACCCAUGUGGUUCGUUUG | – | – | 109 | 303 |
| UUAUGUUAUGUAGGAUAUCAUUAGAUUUGUAAUUUAAUUGUUAUUUAGAUUUGAGAAGGACAUUUACAUGAGGAUCACCCAUGU | – | – | 14.8 | 11.7 |
| CCCGUCAUCGAGAAGGCCUCAACAUGAGGAUCACCCAUGUUGUAAUAUGGGAGGAUAUCGAUGAUACAGCUACGUUUCGUACCC | 17.1 | 5.8 | – | – |
| GACUGCCGAGGAUAUACAUGAGGAUCACCCAUGUGCUUCAGUAUCGAAAGAUGCAUGGGUAGAAGGCGGUAGUC | – | – | 391 | 284 |
| CGUAUGUGAGGAUAUGACAAUGGUAUCUUCGGAUACCAUUGUCAGAAGGUACAUGAGGAUCACCCAUGUAGAUC | – | – | 27.1 | 59.9 |
| GCAGCUAAUGCAGGAUAUCAGCACGUGUAGUGCUGAGAAGGGCACAUGAGGAUCACCCAUGUGAUCAAUUAAUGUUAAUGCUGC | – | – | 18.1 | 57.5 |
| UAGUAGGUAGGAUAUACAUGGAUAUACAUUCAUGUGGACCUACAUGAGGAUCACCCAUGUAGAAGGACCUACUA | – | – | 38.1 | 88.9 |
| CCUCGCCCUCUUGCACAUGAGGAUCACCCAUGUUUUACGUACUAGGAUAUAGCUAUGUUCAAUCGUUAGAAGGAGUUCAUGGAU | – | – | 110 | 105 |
| GGCGGGCACACUGGCCGCUGAAGGAGAAGGCAGUGCACAUGAGGAUCACCCAUGUCGCGUGUGCCUGAGGAUAUCCGUAAAACG | – | – | 9.38 | 71.4 |
| AAGAAACAUGAGGAUCACCCAUGUAGAAAUAUGGGAGGAUAUACGAAGACGAAAGUCAAAGUAGAAGGCCUAAAAG | 94.6 | 27.7 | – | – |
| UUCAUGUGAGGAUAUGCGGCACCAGGUGGGCCUGGCGCUGAGCAGAAGGCACAUGAGGAUCACCCAUGUGCUCC | – | – | 29.7 | 56.7 |
| CGGCGCUGUCGAGAGGAUAUGCGGUGAUGGACAUGAGGAUCACCCAUGUUAGCGAUAGCAUUACGGUAGAAGGCUCUAUAGUUGC | 362 | 93.2 | – | – |
| UCGUGCCGGGUUGCGAGCGACCCACAUGAGGAUCACCCAUGUAGAAGGACCAGCGUCGGCCCUUGGUAGGAUAUACAUGAACUC | – | – | 113 | 152 |
| UACGUACAGAAGUACUCCGGGUCCAGAAGGGACAUGAGGAUCACCCAUGUACCGUUGAUUGCUUGUCAGGAUAUGGACCCGGCC | – | – | 7.29 | 28.5 |
| GGAAUGUCGGGAGGAUAUCCAAAUGUAUACAUAGGAGAAGGCCCGCACAUGAGGAUCACCCAUGUAAUAACGCGUGGCAUCUAC | – | – | 81.3 | 169 |
| GUAGCUAUCGGAGGAUAUUCAUAUCGGAAACGGACAUGAGGAUCACCCAUGUGGCUAAAGCCUUGGGAGAAGGCCGAUAGCUAC | 120 | 7.75 | – | – |

| Sequence | apparent Kd [1] [nM] | apparent Kd [2] [nM] | apparent Kd [3] [nM] | apparent Kd [4] [nM] |
| --- | --- | --- | --- | --- |
| AAUUGAAACGUAGGAUAUCGCUAUAAAUUAACACGAGAAGGACGUACAUGAGGAUCACCCAUGUUAAAUGGUGUAGUUUAGUUG | – | – | 32.8 | 95.5 |
| GAUAAGGGCGAGGAUAUGCCAUUGGCUGAGGUCGUAGAAGGUGCCACAUGAGGAUCACCCAUGUAUCAAGUACG | – | – | 34.5 | 32.4 |
| CAGGUAGACUGAGGAUAUACAAAAGACCUAGUCUAUCUAGGUCACAUCACAUGAGGAUCACCCAUGUAGAAGGCAGUCUGCCUG | – | – | 16.2 | 27.1 |
| AAUCCACAUGAGGAUCACCCAUGUGAGGAUAUGAUACUAUGUACUUCGGUACAUAGUAUCAGAAGGCACAGGUC | – | – | 23.6 | 51.6 |
| UUAUUAAACAUUAACAUGAGGAUCACCCAUGUCAAAAGACAUGAGGAUAUGGAUCCUAAUUGGAUCCAGAAGGCAUGUAUUAAU | 156 | 15.6 | – | – |
| CCGUUACAUGAGGAUCACCCAUGUGAGGAUAUCGGGAUGACUGGCAGCGUGCGGGACUCGAGAAGGCACUGGGC | – | – | 46.1 | 41.5 |
| CUUAGGUGUACAUGAGGAUCACCCAUGUCCCUGGUCAUUAGACAGGAUAUAUGGGCGGUCGCUGCAUAGAAGGGUUAAAUGGGA | 764 | 591 | – | – |
| GUACUGUAGUGAGGAUAUACGAGUACGAUAGUACGGCGAUCCAAUUAUACAUGAGGAUCACCCAUGUAGAAGGCACUUCAGUAC | – | – | 9.93 | 41.1 |
| UGGAGGUCAGGAUAUGCAUGGCGGGACUUGCGUCGUGGCGUGCAGAAGGGACAUGAGGAUCACCCAUGUGGAGG | – | – | 124 | 121 |
| GGUACUCAAAGAGUACCAAUACGAACAUGAGGAUCACCCAUGUAGGAUAUGCUACUCAAAGAGUAGCAGAAGGACAUGUGCCUA | – | – | 19.1 | 106 |
| AUUUAUGGCCAGAAGGACAUGAGGAUCACCCAUGUAGGAUAUGGACGAUUUUGCUCGGCGGUUUGUUUAGGAAGCACCGGUGAU | 21.5 | 7.6 | – | – |
| UAAAUGUCAGGAUAUUGUUAAUUUAGUUGUUUGUAUUAGUUCGAGAAGGGACAUGAGGAUCACCCAUGUUGUUU | – | – | 28.9 | 31.1 |
| ACAUAGUGAGGAUAUGCUGCUCGUCACUUGCGUGAUGAGUAGCAGAAGGCACAUGAGGAUCACCCAUGUAAAGA | – | – | 42.3 | 63.7 |
| ACAUGAGGAUCACCCAUGUGGAGUGAAGAAGGUAGAUACUUAUGACUCUCCCAUGUACAUAGGACUGAGGAUAUUCUAAUAAUU | 30.8 | 24 | – | – |
| AGUAACAGAGGAUAUACUAUUUUAUGUAUUUAUUAUUUUAAACAUGAGGAUCACCCAUGUAGAAGGCUGAAUGA | – | – | 24.7 | 22.8 |
| CUAUACAUAUCAGGAUAUCUAUUUCCUACAUGAGGAUCACCCAUGUAGAGGAUCACCCAUGUAAAGGAGAAGGGAUAUGUAUAG | 105 | 20.9 | – | – |
| CGAGUCAUAGCUCCUUAGCCAGCCAGAAGGGUCUACAUGAGGAUCACCCAUGUGGUCUCGAAGGGACAGGAUAUGGAGGGCGUA | – | – | 5.39 | 7.36 |
| ACCAAUGGAGGAUAUACAUGAGGAUCACCCAUGUUUAUCCUACAUAGGUGAAAAAUAUGUAGAAGGCCAUUGGA | – | – | 17 | 20.5 |
| CCGGUGUCAGGAUAUACGCCAACCACUGAAAAGGUAUGGGCGUAGAAGGGACAUGAGGAUCACCCAUGUCAGUC | – | – | 22.8 | 36.3 |
| UUUGUUGUUGUGAGGAUAUCGUAGUUAUUUUGUAACGAGAAGGCACAUGAGGAUCACCCAUGUUUUUUGAUGGU | – | – | 22.7 | 90 |
| AACGAGCAGUAGAAGGCAUGUCUACGGACAUGAGGAUCACCCAUGUUGUGACUCCGAAAGGAGCGUGAGGAUAUACUGCUCAAA | 91.9 | 14.3 | – | – |
| GUUCCACAUGAGGAUCACCCAUGUGAGGAUAUGGAUUCGCUGGCCGUAGCCAGUGGAUCCAGAAGGCGCAUGAU | – | – | 39.9 | 153 |
| GUCAGCUCGUGAGGAUAUACAUCACUGCUUCGGCAGUGUAUUAAGAUUACAUGAGGAUCACCCAUGUAGAAGGCACGAGCUGAU | – | – | 17.4 | 23.9 |
| UAAGUUGAGGAGAAGGGAGCACAUGAGGAUCACCCAUGUGGUUCUUUGUGCUCAGGAUAUCCAUGGAGCUCCGUCGAGUUCCAG | – | – | 56.7 | 16.6 |
